Reference: ChEMBL document CHEMBL2062477, “Dual-Specificity Phosphatase CDC25A/B Inhibitor Identified from a Focused Library with Nonelectrophilic Core Structure” (ACS Med Chem Lett, 2012)
The source made the active and inactive calls. No cut-off for these calls is given here.

Biological target: T1, M-phase inducer phosphatase 1 (Homo sapiens, UniProt P30304)
T1 sequence (P30304 whole entry): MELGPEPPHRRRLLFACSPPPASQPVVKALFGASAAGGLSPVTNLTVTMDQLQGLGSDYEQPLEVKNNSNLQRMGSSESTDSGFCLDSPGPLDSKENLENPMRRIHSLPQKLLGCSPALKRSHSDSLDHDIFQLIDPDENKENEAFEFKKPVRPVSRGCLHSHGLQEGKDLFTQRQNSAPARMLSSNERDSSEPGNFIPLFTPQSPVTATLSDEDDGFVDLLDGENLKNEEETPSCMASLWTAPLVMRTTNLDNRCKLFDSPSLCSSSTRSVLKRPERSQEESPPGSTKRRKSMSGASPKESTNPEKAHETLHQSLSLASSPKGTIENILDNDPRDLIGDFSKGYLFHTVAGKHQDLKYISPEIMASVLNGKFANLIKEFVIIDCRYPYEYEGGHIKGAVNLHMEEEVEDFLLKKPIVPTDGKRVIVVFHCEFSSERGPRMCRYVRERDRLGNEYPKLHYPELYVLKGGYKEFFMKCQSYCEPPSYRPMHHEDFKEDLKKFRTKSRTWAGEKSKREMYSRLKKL
Test: Inhibition of CDC25A
Details: not given

| IC50 [µM] | Structure (SMILES) |
| --- | --- |
| 16.6 | CCCCCCCCCCCCCCC/C(NCc1ccccc1)=C1/C(=O)OC(CO)C1=O (stereo not drawn) |
| > 100 | CCCCCCCCCCCCCCCC(NCc1cccc(C)c1)=C1C(=O)OC(CO)C1=O (mixture of isomers) |

Biological target: T2, M-phase inducer phosphatase 2 (Homo sapiens, UniProt P30305)
T2 sequence (P30305 whole entry): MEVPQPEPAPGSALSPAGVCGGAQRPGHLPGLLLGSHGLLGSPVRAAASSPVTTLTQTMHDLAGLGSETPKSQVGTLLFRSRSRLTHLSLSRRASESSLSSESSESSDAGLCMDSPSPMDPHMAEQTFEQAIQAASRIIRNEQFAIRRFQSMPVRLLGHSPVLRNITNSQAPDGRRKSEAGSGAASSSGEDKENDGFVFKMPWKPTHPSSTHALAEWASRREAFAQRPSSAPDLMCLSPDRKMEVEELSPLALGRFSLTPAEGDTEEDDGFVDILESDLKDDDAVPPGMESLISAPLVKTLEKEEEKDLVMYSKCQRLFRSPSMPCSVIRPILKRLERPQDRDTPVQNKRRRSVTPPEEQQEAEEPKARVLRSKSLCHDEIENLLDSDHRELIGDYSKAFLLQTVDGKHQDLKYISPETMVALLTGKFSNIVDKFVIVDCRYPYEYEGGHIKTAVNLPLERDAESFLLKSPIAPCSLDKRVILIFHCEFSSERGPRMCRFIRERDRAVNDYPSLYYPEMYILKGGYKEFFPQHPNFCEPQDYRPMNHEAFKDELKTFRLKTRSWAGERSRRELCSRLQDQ
Test: Inhibition of CDC25B
Details: not given

| IC50 [µM] | Structure (SMILES) |
| --- | --- |
| 8.42 | CCCCCCCCCCCCCCC/C(NCc1ccccc1)=C1/C(=O)OC(CO)C1=O (stereo not drawn) |
| > 100 | CCCCCCCCCCCCCCCC(NCc1cccc(C)c1)=C1C(=O)OC(CO)C1=O (mixture of isomers) |

Biological target: T3, M-phase inducer phosphatase 3 (Homo sapiens, UniProt P30307)
T3 sequence (P30307 whole entry): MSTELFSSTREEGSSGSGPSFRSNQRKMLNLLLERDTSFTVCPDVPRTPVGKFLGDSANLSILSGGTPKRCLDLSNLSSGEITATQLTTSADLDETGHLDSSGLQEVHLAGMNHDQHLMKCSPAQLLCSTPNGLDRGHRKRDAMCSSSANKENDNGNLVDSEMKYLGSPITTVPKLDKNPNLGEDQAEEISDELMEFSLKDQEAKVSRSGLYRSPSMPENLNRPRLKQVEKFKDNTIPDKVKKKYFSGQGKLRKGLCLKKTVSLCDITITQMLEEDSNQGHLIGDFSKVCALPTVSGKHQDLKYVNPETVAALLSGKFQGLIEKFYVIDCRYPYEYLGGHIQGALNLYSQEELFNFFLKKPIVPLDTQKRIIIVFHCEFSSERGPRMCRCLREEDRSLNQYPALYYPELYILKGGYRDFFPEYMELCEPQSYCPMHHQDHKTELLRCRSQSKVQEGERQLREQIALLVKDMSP
Test: Inhibition of CDC25C
Details: not given

| IC50 [µM] | Structure (SMILES) |
| --- | --- |
| > 100 | CCCCCCCCCCCCCCC/C(NCc1ccccc1)=C1/C(=O)OC(CO)C1=O (stereo not drawn) |
| > 100 | CCCCCCCCCCCCCCCC(NCc1cccc(C)c1)=C1C(=O)OC(CO)C1=O (mixture of isomers) |

Biological target: Dual specificity protein phosphatase 3 (Homo sapiens, UniProt P51452)
Sequence (P51452 whole entry): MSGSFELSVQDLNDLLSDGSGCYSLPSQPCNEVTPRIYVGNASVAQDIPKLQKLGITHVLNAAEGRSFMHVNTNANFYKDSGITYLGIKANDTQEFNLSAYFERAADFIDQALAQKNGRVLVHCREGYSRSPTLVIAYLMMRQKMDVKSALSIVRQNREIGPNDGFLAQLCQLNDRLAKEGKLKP
Test: Inhibition of VHR
Details: not given

| IC50 [µM] | Structure (SMILES) |
| --- | --- |
| 11.4 | CCCCCCCCCCCCCCC/C(NCc1ccccc1)=C1/C(=O)OC(CO)C1=O (stereo not drawn) |
| 1.63 | CCCCCCCCCCCCCCCC(NCc1cccc(C)c1)=C1C(=O)OC(CO)C1=O (mixture of isomers) |

Biological target: T4, Dual specificity protein phosphatase 1 (Homo sapiens, UniProt P28562)
T4 sequence (P28562 whole entry): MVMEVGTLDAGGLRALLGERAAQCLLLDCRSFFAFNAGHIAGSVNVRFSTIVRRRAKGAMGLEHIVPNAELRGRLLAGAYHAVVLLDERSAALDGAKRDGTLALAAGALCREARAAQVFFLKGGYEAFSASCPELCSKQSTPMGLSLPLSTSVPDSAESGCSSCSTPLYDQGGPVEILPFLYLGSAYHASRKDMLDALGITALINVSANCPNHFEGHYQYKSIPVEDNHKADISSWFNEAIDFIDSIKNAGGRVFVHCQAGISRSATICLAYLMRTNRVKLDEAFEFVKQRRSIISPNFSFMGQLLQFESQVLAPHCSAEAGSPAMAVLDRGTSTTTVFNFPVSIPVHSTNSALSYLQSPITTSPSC
Test: Inhibition of MKP1
Details: not given

| IC50 [µM] | Structure (SMILES) |
| --- | --- |
| > 100 | CCCCCCCCCCCCCCC/C(NCc1ccccc1)=C1/C(=O)OC(CO)C1=O (stereo not drawn) |
| > 100 | CCCCCCCCCCCCCCCC(NCc1cccc(C)c1)=C1C(=O)OC(CO)C1=O (mixture of isomers) |

Biological target: T5, Dual specificity protein phosphatase 6 (Homo sapiens, UniProt Q16828)
T5 sequence (Q16828 whole entry): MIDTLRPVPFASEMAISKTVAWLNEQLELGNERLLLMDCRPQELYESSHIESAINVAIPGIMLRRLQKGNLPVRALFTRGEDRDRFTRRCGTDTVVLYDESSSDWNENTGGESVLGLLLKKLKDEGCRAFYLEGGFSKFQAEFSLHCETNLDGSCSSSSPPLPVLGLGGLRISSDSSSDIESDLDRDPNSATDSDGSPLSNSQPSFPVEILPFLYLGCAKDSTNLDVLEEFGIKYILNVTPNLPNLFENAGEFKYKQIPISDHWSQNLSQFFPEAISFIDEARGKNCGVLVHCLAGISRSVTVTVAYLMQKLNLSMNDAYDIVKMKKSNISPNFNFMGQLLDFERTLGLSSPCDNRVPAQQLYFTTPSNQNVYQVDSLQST
Test: Inhibition of MKP3
Details: not given

| IC50 [µM] | Structure (SMILES) |
| --- | --- |
| > 100 | CCCCCCCCCCCCCCC/C(NCc1ccccc1)=C1/C(=O)OC(CO)C1=O (stereo not drawn) |
| > 100 | CCCCCCCCCCCCCCCC(NCc1cccc(C)c1)=C1C(=O)OC(CO)C1=O (mixture of isomers) |

Biological target: T6, Tyrosine-protein phosphatase non-receptor type 1 (Homo sapiens, UniProt P18031)
T6 sequence (P18031 whole entry): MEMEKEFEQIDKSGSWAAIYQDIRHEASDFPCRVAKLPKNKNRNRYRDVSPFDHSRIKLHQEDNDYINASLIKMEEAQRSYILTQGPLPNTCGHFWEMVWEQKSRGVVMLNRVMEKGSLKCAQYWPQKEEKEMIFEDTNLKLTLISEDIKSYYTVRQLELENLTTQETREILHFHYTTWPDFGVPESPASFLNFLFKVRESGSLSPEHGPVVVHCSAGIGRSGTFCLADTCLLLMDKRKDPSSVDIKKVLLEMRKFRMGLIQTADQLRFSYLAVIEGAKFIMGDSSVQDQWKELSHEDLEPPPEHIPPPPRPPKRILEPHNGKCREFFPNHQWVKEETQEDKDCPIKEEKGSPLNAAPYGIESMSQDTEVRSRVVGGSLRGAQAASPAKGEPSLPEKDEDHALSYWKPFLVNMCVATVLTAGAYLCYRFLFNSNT
Test: Inhibition of PTP1B
Details: not given

| IC50 [µM] | Structure (SMILES) |
| --- | --- |
| > 100 | CCCCCCCCCCCCCCC/C(NCc1ccccc1)=C1/C(=O)OC(CO)C1=O (stereo not drawn) |
| > 100 | CCCCCCCCCCCCCCCC(NCc1cccc(C)c1)=C1C(=O)OC(CO)C1=O (mixture of isomers) |

System: not listed separately
Test: Cell cycle arrest in mouse tsFT210 cells assessed as accumulation at G2/M phase by propidium iodide staining-based flow cytometric analysis
Assay type: functional
Details: not given
Outline: (§1)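 tsFT210 cells synchronized at G2 by 17 h at 39 °C, then released for 4 h at 32 °C with compound (5–50 μM) or DMSO vehicle; 100 nM nocodazole reference. Cell-cycle phase distribution, including sub-G1, determined by flow cytometry.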

| Structure (SMILES) | Activity |
| --- | --- |
| CCCCCCCCCCCCCCC/C(NCc1ccccc1)=C1/C(=O)OC(CO)C1=O (stereo not drawn) | Dose-dependent effect |

System: not listed separately
Test: Cell cycle arrest in mouse tsFT210 cells assessed as accumulation at G2/M phase at 5 to 50 uM by propidium iodide staining-based flow cytometric analysis
Assay type: functional
Details: not given
Outline: as §1

| Structure (SMILES) | Activity |
| --- | --- |
| CCCCCCCCCCCCCCCC(NCc1cccc(C)c1)=C1C(=O)OC(CO)C1=O (mixture of isomers) | inactive |

System: tsFT210
Test: Inhibition of CDC25 in mouse tsFT210 cells assessed as hyperphosphorylation of CDK1 protein by Western blot analysis
Assay type: cell-based
Details: not given
Outline: (§2)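 G2-arrested tsFT210 cells (39 °C, 17 h) released at 32 °C for 4 h with compound or vehicle; CDK1 phosphorylation status and total CDK1 assessed by Western blotting.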

| Structure (SMILES) | inhibition |
| --- | --- |
| CCCCCCCCCCCCCCC/C(NCc1ccccc1)=C1/C(=O)OC(CO)C1=O (stereo not drawn) | Dose-dependent effect |

System: tsFT210
Test: Inhibition of CDC25 in mouse tsFT210 cells assessed as hyperphosphorylation of CDK1 protein at 50 uM by Western blot analysis
Assay type: cell-based
Details: not given
Outline: as §2

| Structure (SMILES) | inhibition |
| --- | --- |
| CCCCCCCCCCCCCCCC(NCc1cccc(C)c1)=C1C(=O)OC(CO)C1=O (mixture of isomers) | inactive |

System: tsFT210
Test: Induction of apoptosis in mouse tsFT210 cells assessed as increase in subG1 population at 50 uM after 17 hrs by propidium iodide staining-based flow cytometric analysis
Assay type: functional, cell-based
Details: in the assay text read “after 4 hrs” for “after 17 hrs”
Outline: as §1

| Structure (SMILES) | Activity |
| --- | --- |
| CCCCCCCCCCCCCCC/C(NCc1ccccc1)=C1/C(=O)OC(CO)C1=O (stereo not drawn) | inactive |
| CCCCCCCCCCCCCCCC(NCc1cccc(C)c1)=C1C(=O)OC(CO)C1=O (mixture of isomers) | inactive |

Biological target: T1, M-phase inducer phosphatase 1
Test: Inhibition of CDC25A in presence of 2 mM DTT
Details: not given
Outline: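 In vitro inhibition of purified CDC25A or CDC25B with DTT concentration in the assay buffer varied.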

| IC50 [µM] | Structure (SMILES) |
| --- | --- |
| 16.6 | CCCCCCCCCCCCCCC/C(NCc1ccccc1)=C1/C(=O)OC(CO)C1=O (stereo not drawn) |

System: tsFT210
Test: Induction of ROS generation in mouse tsFT210 cells at 50 uM at 32 degC for 30 min measured by flow cytometric analysis pretreated with H2DCFDA at 39 degC
Details: not given

| Structure (SMILES) | Activity |
| --- | --- |
| CCCCCCCCCCCCCCC/C(NCc1ccccc1)=C1/C(=O)OC(CO)C1=O (stereo not drawn) | inactive |
| CCCCCCCCCCCCCCCC(NCc1cccc(C)c1)=C1C(=O)OC(CO)C1=O (mixture of isomers) | inactive |
